# Measured values from different studies.
# Lines come from different studies, so protocols differ.
# Target: Cytochrome P450 2C19 (CYP2C19, Homo sapiens, UniProt P33261)
# Observed: enzyme activity
# Mode: inhibitor
Compound,method,species,matrix,time,pH,IC50 [µM]
CCCN(CCC)CCc1cccc2c1CC(=O)N2,fluorescence,,,,,> 1000
Cc1ccc2nc(-c3ccccc3)c(CNc3ccc(F)cc3)n2c1,,,,,,0.93
CN(Cc1cnc2nc(N)nc(N)c2n1)c1ccc(C(=O)N2CCCCC2)cc1,luciferase,,,,,16.2
CC1=CC(=O)C(C(C)C)=CC1=O,fluorescence,,,,pH 7.4,3.6
CCN(Cc1cnc2nc(N)nc(N)c2n1)c1ccc(C(=O)c2ccccc2)cc1,luciferase,,,,,0.282
CCC(C)(C)C(=O)O[C@H]1C[C@@H](C)C=C2C=C[C@H](C)[C@H](CC[C@@H](O)C[C@@H](O)CC(=O)O)[C@H]21,fluorescence,,,,,> 100
COc1ccc2cc3[n+](cc2c1OC)CCc1cc2c(cc1-3)OCO2,,,,,,> 10
Cc1cc2c(F)c(Oc3ncnn4cc(OC[C@@H](C)O)c(C)c34)ccc2[nH]1,fluorescence,,,15 min,,3.64
COC(=O)C1CCN(C(=O)c2ccc(N(Cc3ccccc3)Cc3cnc4nc(N)nc(N)c4n3)cc2)CC1,luciferase,,,,,0.195
COc1ccc2c(Cc3ccccc3F)c3n(c(=O)c2c1OC)CCc1cc2c(cc1-3)OCO2,,,,,,4.7
O=C(NCCN1CCCC1)c1cc(-c2ccc(CN3CCOCC3)cc2)nc2ccc(F)cc12,,human,liver microsomes,,,> 100
COc1ccc2[nH]c([S+]([O-])Cc3ncc(C)c(OC)c3C)nc2c1 (stereo not drawn),fluorescence,,,,,32
